Screening results: PubChem BioAssay, ICCB-Longwood Screening Facility, Harvard Medical School
The entries come from a sample that favours hits as a whole.
KSHV LANA nucl: LANA-nucleosome interaction inhibition | FITC-LANA1-23 / chicken nucleosome fluorescence polarization; stronger effect = lower value | z-score (test concentration not listed) | 51,000 compounds, 0.3% hits | AID 720717;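 active = both repeat wells score below -2 in polarization z-score versus plate sample wells, excluding overly bright wells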
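Assay system: FITC-LANA peptide and chicken nucleosomes; input: 240 nM purified chicken nucleosomes (480 nM peptide binding sites), final; also added: 50 nM FITC-LANA1-23 probe; medium: TEN-BT buffer, pH 7.5; doses: pin-transferred compound, 100 nL; times: 10–45 min, room temperature; technique: fluorescence polarization; replication: duplicates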
Numbers without * were called inactive.

SMILES	KSHV LANA nucl
CC[C@@]1(O)C[C@H](O[C@H]2C[C@H](N(C)C)[C@H](O)[C@H](C)O2)c2c(cc3c(c2O)C(=O)c2c(O)ccc(O)c2C3=O)[C@H]1C(=O)OC	-2.78*
CSc1ccc(C=C(C#N)C#N)s1	-1.28
O=P1(Nc2ccc(Cl)cc2)CC=CC1	0.201
COc1cc(C2NC(=O)NC(c3ccc(O)c(OC)c3)C23C(=O)NC(=O)NC3=O)ccc1O (stereo not drawn)	-0.242
CN1CCc2c(C#N)c(N)n(N)c(=S)c2C1	-3.8*
CC[C@@]1(O)C[C@H](O)c2c(cc3c(c2O)C(=O)c2c(O)ccc(O)c2C3=O)[C@H]1C(=O)OC	-1.3
Cc1[nH]c(=O)[nH]c(=O)c1C1N2CC3(C)CN1CC(C)(C2)C3=O (stereo not drawn)	-0.394
CN1CCc2c(C#N)c(Cl)nc(NCc3ccccc3)c2C1	0.063
N#CC(C#N)=Cc1ccc(-c2ccccc2)o1	-4.69*
CCC(=O)c1ccc(OC)c(F)c1	0.463
C=CCOC(=O)C1=C(C)NC(=O)C12C(C(=O)OC)=C(N)Oc1ccccc12 (stereo not drawn)	-0.248
CN1CCCSC1=Nc1ccccc1F	0.647
Cc1cc(N2CC3CC(C2)c2cccc(=O)n2C3)n2ncnc2n1 (stereo not drawn)	0.101
CCOc1cc(/C=C2\C(O)C3CCN2CC3)cc(Cl)c1OCC (stereo not drawn)	-1.77
N#Cc1cc2c(nc1SCc1ccccc1F)C1CCN2CC1	1.52
CN1CCc2cc3c(c4c2C1Cc1ccccc1-4)OCO3 (stereo not drawn)	-3.19*
CN(C)CCN(C(=O)Cc1ccccc1)c1nc2cc3c(cc2s1)OCCO3	-0.524
N#Cc1c(/N=C/c2ccc(O)cc2O)sc2c1C1CCN2CC1	-3.89*
COc1ccc2c(c1OC)C(=O)OC2C1c2cc3c(cc2CCN1C)OCO3 (stereo not drawn)	-0.68
CCN1CCN(Cc2ccc(Cl)cc2)CC1	-0.201
Cc1ccc(C=C(C#N)C#N)o1	-0.564
Cc1ccc(C2N3CC(C)(C)CN23)cc1 (stereo not drawn)	0.273
C/C=C1\CC(C)C(C)(O)C(=O)OCC2CCN3CCC(OC1=O)C23 (stereo not drawn)	0.405
CCN1CCN(c2ccc(N)cc2)CC1	-2.87*
O=C(N1CC2CC(C1)c1cccc(=O)n1C2)C(F)(F)F (stereo not drawn)	-0.197
CCN1CCN(Cc2ccc(C)cc2)CC1	-0.168
CC[C@@]1(O)C[C@H](O[C@H]2C[C@H](N(C)C)[C@H](O)[C@H](C)O2)c2c(cc3c(c2O)C(=O)c2c(O)cccc2C3=O)[C@H]1C(=O)OC	2.2
Cc1nc2c(o1)NC(N)=C(C#N)C21CCN(C)CC1	-0.614
CCN1C[C@]2(COC)CC[C@H](O)[C@@]34C5C[C@H]6C(OC)C5[C@](O)(C[C@H]6OC)C(O)(C(OC)C23)[C@@H]14 (stereo partly drawn)	-0.255
COc1ccc2c(c1OC)C(=O)O[C@@H]2[C@@H]1c2cc3c(cc2CCN1C)OCO3	-0.239
